ChEMBL document CHEMBL4425095, “Novel Cephalosporins Selectively Active on Nonreplicating Mycobacterium tuberculosis” (J Med Chem, 2016)
Values after ≈ are worked out from the molar mass of the structure shown. Active and inactive are the calls of the source. The calls are words filed in the database; no cut-off is given here.

Assays:
[1] = Cytotoxicity against human HepG2 cells assessed as reduction in cell viability after 2 days by Celltiter-Glo reagent based assay; conditions: read-out: LD50
How it was run: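 HepG2 cells in DMEM with 10% FBS, pyruvate, glutamine and nonessential amino acids. Seeded at 3000 cells/well and exposed 2 days to compound or vehicle (≤1% DMSO final). Reported as LD50.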

[2] = Stability in pH 5 non-replicating medium containing 0.5 mM NaNO2 assessed as parent compound remaining at 5 to 50 ug/ml at 37 degC measured every 12 hrs up to 144 hrs by LC-MS analysis; format: physicochemical; conditions: buffer
How it was run: (§1)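 Compound at 50 μg/mL in cell-free PBS pH 7.4, or nonreplicating medium pH 5.0 (BSA, tyloxapol, lysine, pantothenate omitted) with or without 0.5 mM NaNO2. Poorly soluble compounds at 5 μg/mL in 50:50 acetonitrile mixtures, pH readjusted to 5.0.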

[3] = Stability of compound in pH 2 solution assessed as parent compound remaining incubated for 4 hrs at 37 degC; format: physicochemical; conditions: read-out: Stability
How it was run: (§2)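 Percent parent compound remaining after 4 h incubation at 37 °C at the stated pH.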

[4] = Stability of compound in pH 7 solution assessed as parent compound remaining incubated for 4 hrs at 37 degC; format: physicochemical
[5] = Stability of compound in pH 12 solution assessed as parent compound remaining incubated for 4 hrs at 37 degC; format: physicochemical; conditions: read-out: Stability; how it was run: as §2
[6] = Solubility of compound in pH 7.4 solution measured after shaking for 4 hrs; format: physicochemical
How it was run: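 Solubility at pH 7.4 determined after shaking at room temperature for 4 h.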

[7] = Permeability of compound by PAMPA; format: ADME; conditions: read-out: permeability
How it was run: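 PAMPA membrane permeability by a contract lab; reported as mean Pe (10^-6 cm/s) and log Pe.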

[8] = Stability in mouse liver microsomes assessed as compound metabolism up to 60 mins; format: ADME, Microsome; conditions: 1 h
How it was run: (§3)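 Mouse and human liver microsomal stability run by a contract lab in triplicate.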

[9] = Half life in mouse liver microsomes; format: ADME, Microsome; how it was run: as §3
[10] = Half life in human liver microsomes; format: ADME, Microsome; how it was run: as §3
[11] = Intrinsic clearance in human liver microsomes assessed per mg protein measured up to 60 mins; format: ADME, Microsome; conditions: 1 h; how it was run: as §3
[12] = Stability in CD-1 mouse plasma assessed as drug transformation at 1 ug/ml measured at <5 mins by LC-MS analysis; format: ADME, cell-free
[13] = Half life in human plasma at 1 ug/ml by LC-MS analysis; format: ADME, cell-free
[14] = system: Mycobacterium tuberculosis; test: Bactericidal activity against wild-type non-replicating Mycobacterium tuberculosis H37Rv assessed as log reduction in CFU incubated for 7 days measured at OD580 = 0.1 in presence of 0.5 mM NaNO2 by charcoal agar resazurin assay; format: functional, organism-based
How it was run: (§4)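 Nonreplicating wild-type H37Rv at OD580 0.1 or 0.01 treated 7 days with or without 0.5 mM NaNO2. 10 μL spotted onto 7H11-OADC-charcoal agar and incubated 7–10 days at 37 °C. Developed with Alamar blue:Tween80 1:1 for 1 h; fluorescence read at ex 530/em 590. Complete loss of fluorescence taken as ≥2–3 log10 CFU reduction.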

Escherichia coli = test: Antibacterial activity against replicating Escherichia coli measured at OD580 = 0.01; format: functional
How it was run: (§5)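 Replicating organisms in the paper's earlier-described bacteriologic medium; 200 μL of cells at OD580 0.01 exposed to DMSO vehicle or drug in 96-well plates; growth read by optical density.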

Pseudomonas aeruginosa = test: Antibacterial activity against replicating Pseudomonas aeruginosa measured at OD580 = 0.01; format: functional; how it was run: as §5
Staphylococcus aureus = test: Antibacterial activity against replicating Staphylococcus aureus measured at OD580 = 0.01; format: functional; how it was run: as §5
[15] = system: Mycolicibacterium smegmatis; test: Antibacterial activity against replicating Mycobacterium smegmatis measured at OD580 = 0.01; format: functional; how it was run: as §5
Candida albicans = test: Antifungal activity against replicating Candida albicans measured at OD580 = 0.01; format: functional; how it was run: as §5
[16] = system: Mycobacterium tuberculosis; test: Bactericidal activity against wild-type non-replicating Mycobacterium tuberculosis H37Rv assessed as log reduction in CFU at 0.7 to 0.8 ug/ml incubated for 7 days measured at OD580 = 0.01 by charcoal agar resazurin assay; format: functional
How it was run: (§6)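 Nonreplicating wild-type H37Rv at OD580 0.01 exposed to compound for 7 days. Survivors serially diluted in PBS-tyloxapol and plated on 7H11-OADC agar; colonies counted at ~3 weeks. Limit of detection 1 colony from 10 μL undiluted sample; triplicates, one of two experiments.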

[17] = system: Mycobacterium tuberculosis; test: Bactericidal activity against wild-type non-replicating Mycobacterium tuberculosis H37Rv assessed as log reduction in CFU at 3 to 10 ug/ml incubated for 7 days measured at OD580 = 0.01 by charcoal agar resazurin assay; format: functional; how it was run: as §6
[18] = system: Mycobacterium tuberculosis; test: Bactericidal activity against wild-type non-replicating Mycobacterium tuberculosis H37Rv assessed as drug tolerance development at 3 to 10 ug/ml incubated for 7 days measured at OD580 = 0.01 by charcoal agar resazurin assay; format: functional, organism-based
[19] = system: Mycobacterium tuberculosis; test: Bactericidal activity against wild-type non-replicating Mycobacterium tuberculosis H37Rv assessed as log reduction in CFU incubated for 7 days measured at OD580 = 0.01 in presence of 0.5 mM NaNO2 by charcoal agar resazurin assay; format: functional, organism-based; how it was run: as §4
[20] = system: Mycobacterium tuberculosis; test: Bactericidal activity against wild-type non-replicating Mycobacterium tuberculosis H37Rv incubated for 7 days measured at OD580 = 0.01 in absence of NaNO2 by charcoal agar resazurin assay; format: functional, organism-based; how it was run: as §4
BMDM [21] = test: Cytotoxicity against C57BL6 mouse primary BMDM infected with wild-type non-replicating Mycobacterium tuberculosis H37Rv assessed as cell morphological changes at 100 ug/ml after 3 days; format: cell-based; conditions: 72 h
How it was run: (§7)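 Bone marrow macrophages (~1×10^5) from 8-week female C57Bl6 mice grown in DMEM/10% FBS/10% L-cell medium, with or without 50 ng/mL mouse IFNγ. Infected with H37Rv at MOI 1–5 for 4 h, washed, then given 100 μg/mL compound in 1% DMSO for 3 or 4 days. Lysed in 0.5% Triton X-100, CFU counted on 7H11-OADC agar; morphology observed.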

[22] = system: Mycobacterium tuberculosis; test: Bactericidal activity against wild-type non-replicating Mycobacterium tuberculosis H37Rv infected in recombinant mouse IFN-gamma stimulated C57BL6 mouse primary BMDM assessed as log reduction in CFU at 100 ug/ml incubated for 3 days by charcoal agar resazurin assay; format: functional; how it was run: as §7
[23] = Stability in pH 7.4 phosphate buffer solution assessed as parent compound remaining at 5 to 50 ug/ml at 37 degC measured every 12 hrs up to 144 hrs by LC-MS analysis; format: physicochemical; how it was run: as §1
[24] = Stability in pH 5 non-replicating medium assessed as parent compound remaining at 5 to 50 ug/ml at 37 degC measured every 12 hrs up to 144 hrs by LC-MS analysis; format: physicochemical; conditions: buffer; how it was run: as §1
[25] = system: Mycobacterium tuberculosis; test: Bactericidal activity against wild-type non-replicating Mycobacterium tuberculosis H37Rv assessed as reduction in CFU at 0.1 to 100 ug/ml incubated for 7 days measured at OD580 = 0.01 in presence of beta-lactamase inhibitor clavulanate by charcoal agar resazurin assay; format: functional, organism-based
[26] = system: Mycobacterium tuberculosis; test: Bactericidal activity against wild-type replicating Mycobacterium tuberculosis H37Rv assessed as reduction in CFU in presence of beta-lactamase inhibitor clavulanate; format: functional, organism-based
[27] = system: Mycobacterium tuberculosis; test: Bactericidal activity against wild-type non-replicating Mycobacterium tuberculosis H37Rv at 1 to 100 ug/ml incubated for 7 days measured at OD580 = 0.1 in presence of 0.06 to 1 mM NaNO2; format: functional, organism-based
How it was run: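 Wild-type H37Rv resuspended at OD580 0.1 in nonreplicating medium with NaNO2 at 0–1 mM, one plate per nitrite level. Exposed to compound for 7 days, then standard outgrowth assay to estimate survivors.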

[28] = system: Mycobacterium tuberculosis; test: Bactericidal activity against wild-type non-replicating Mycobacterium tuberculosis H37Rv infected in recombinant mouse IFN-gamma stimulated C57BL6 mouse primary BMDM assessed as log reduction in CFU at 100 ug/ml incubated for 4 days by charcoal agar resazurin assay; format: functional; how it was run: as §7
BMDM [29] = test: Cytotoxicity against C57BL6 mouse primary BMDM infected with wild-type non-replicating Mycobacterium tuberculosis H37Rv assessed as cell morphological changes at 100 ug/ml after 4 days; format: cell-based; conditions: 96 h; how it was run: as §7

SMILES	CC50 at 48 h [1]	Stability [2]	remaining at 4 h [3]	remaining at 4 h [5]	solubility at 4 h [6]	Papp [7]	Stability [8]	t1/2 [9]	t1/2 [10]	CLH [11]	Stability [12]	t1/2 [13]	Activity [14]	MIC90 (Escherichia coli)	MIC90 (Pseudomonas aeruginosa)	MIC90 (Staphylococcus aureus)	MIC90 [15]	MIC90 (Candida albicans)	Activity [16]	LCK [17]	also measured
CC1=C(c2nc(C)no2)N2C(=O)[C@@H](NC(=O)COc3ccccc3)[C@H]2SC1	> 100 µg/mL	Stable	100 to 102%	0%	83.7 to 84 µM (≈ 32.3 to 32.5 µg/mL)	13.4 ×10⁻⁶ cm/s	Unstable	< 5 min	1.27 h	9.13 µL/min	Unstable	2 to 3 h	Dose-dependent effect	> 100 µg/mL	> 100 µg/mL	> 100 µg/mL	> 100 µg/mL	> 100 µg/mL	2 deltalog10CFU/ml	>=3.4	remaining at 4 h ([4]; pH 7 solution, pH 7, read-out: Stability): 101%; Activity [18]: Active; Activity [19]: Dose-dependent effect; Activity [20]: Active; Activity (BMDM [21]): Non-Toxic; Activity [22]: 1 - 2 deltalog10CFU/ml
CCCOC(=O)C1=C(C)CS[C@@H]2[C@H](NC(=O)COc3ccccc3)C(=O)N12	75.7 to 100 µg/mL (≈ 194 to 256 µM)	100%	100 to 110%	0%	22.7 to 23 µM (≈ 8.86 to 8.98 µg/mL)	7.28 ×10⁻⁶ cm/s	Unstable	< 5 min	1.44 h	8.07 µL/min	Unstable	2 to 3 h	Dose-dependent effect	> 100 µg/mL	> 100 µg/mL	> 100 µg/mL	> 100 µg/mL	> 100 µg/mL	2 deltalog10CFU/ml	>=3.4	Stability [23]: 80%; Stability [24]: 100%; Stability ([4]; buffer, pH 7, 4 h): 133%; Activity [18]: Active; Activity [25]: Active; Activity [26]: inactive; Activity [27]: Active; Activity [19]: Dose-dependent effect; Activity [20]: Active; Activity [28]: 1 - 2 deltalog10CFU/ml; Activity (BMDM [29]): Non-Toxic
